Data published in ChEMBL document CHEMBL4715748, “Synthesis and biological investigation of new equatorial (β) stereoisomers of 3-aminotropane arylamides with atypical antipsychotic profile” (Bioorg Med Chem, 2016).

Tests used:
[1] = Effect on body temperature in Swiss Albino mouse assessed as rectal body temperature at 10 mg/kg, ip measured after 30 mins by thermometer (reference value: 0.16 to 0.33 degreeC); type: organism-based; conditions: in vivo, 0.5 h
[2] = target: Dopamine D2 receptor and Serotonin 2a receptor (D2 and 5HT2a) (Rattus norvegicus) (UniProt P61169+P14842); assay: Ratio of pKi for displacement of [3H]-ketanserin from rat cerebral cortex 5HT2A receptor measured after 20 mins by liquid scintillation counter method to pKi for displacement of [3H] Spiperone from rat striatum dopamine D2 receptor measured after 30 mins by liquid scintillation counter method
Chain of Dopamine D2 receptor and Serotonin 2a receptor (D2 and 5HT2a) (Rattus norvegicus) (P14842 whole entry, looked up): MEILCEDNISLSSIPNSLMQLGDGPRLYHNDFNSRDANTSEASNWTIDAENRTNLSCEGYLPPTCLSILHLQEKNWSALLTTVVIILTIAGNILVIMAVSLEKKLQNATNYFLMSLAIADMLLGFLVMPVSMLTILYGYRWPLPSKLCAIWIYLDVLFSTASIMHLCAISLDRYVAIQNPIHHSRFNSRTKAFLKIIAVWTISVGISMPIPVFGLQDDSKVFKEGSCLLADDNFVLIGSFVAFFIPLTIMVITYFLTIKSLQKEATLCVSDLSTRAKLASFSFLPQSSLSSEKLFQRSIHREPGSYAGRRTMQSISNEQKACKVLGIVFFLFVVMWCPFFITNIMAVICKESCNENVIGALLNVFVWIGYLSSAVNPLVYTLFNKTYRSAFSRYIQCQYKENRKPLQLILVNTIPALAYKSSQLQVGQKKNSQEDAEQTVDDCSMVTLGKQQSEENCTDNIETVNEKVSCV
Chain of Dopamine D2 receptor and Serotonin 2a receptor (D2 and 5HT2a) (Rattus norvegicus) (P61169 whole entry, looked up): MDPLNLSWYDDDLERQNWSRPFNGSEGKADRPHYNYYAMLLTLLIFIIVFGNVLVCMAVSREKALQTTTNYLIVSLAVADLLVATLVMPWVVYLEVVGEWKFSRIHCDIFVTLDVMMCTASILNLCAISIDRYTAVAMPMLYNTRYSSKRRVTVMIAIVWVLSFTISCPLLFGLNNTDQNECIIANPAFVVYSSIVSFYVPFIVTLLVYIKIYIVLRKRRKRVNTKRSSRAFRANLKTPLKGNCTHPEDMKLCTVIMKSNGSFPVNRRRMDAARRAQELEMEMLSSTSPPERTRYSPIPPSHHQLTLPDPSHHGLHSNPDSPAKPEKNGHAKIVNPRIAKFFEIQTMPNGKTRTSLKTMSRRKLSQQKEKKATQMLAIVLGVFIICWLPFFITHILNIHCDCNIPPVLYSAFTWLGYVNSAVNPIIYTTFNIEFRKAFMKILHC
Procedure, shortened: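 Ratio of pKi values, 5-HT2A over D2, computed from competition radioligand binding in rat brain tissue.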

[3] = Effect on body temperature in Swiss Albino mouse assessed as rectal body temperature at 10 mg/kg, ip measured after 120 mins by thermometer (reference value: 0.15 to 1.11 degreeC); type: organism-based; conditions: in vivo, 2 h
[4] = Effect on 8-OH-DPAT-induced lower lip retraction in Wistar rat at 20 mg/kg, ip pretreated with compound for 45 mins followed by 8-OH-DPAT challenge and measured after 15 mins (reference value: 2.7 to 2.8); type: functional; conditions: time 60 min, 1 h
[5] = Effect on body temperature in Swiss Albino mouse assessed as rectal body temperature at 20 mg/kg, ip measured after 120 mins by thermometer (reference value: 0.15 to 1.11 degreeC); type: ADME, organism-based; conditions: in vivo, 2 h
[6] = target: 5-hydroxytryptamine receptor 2A (Rattus norvegicus, UniProt P14842); assay: Displacement of [3H]-ketanserin from rat cerebral cortex 5HT2A receptor measured after 20 mins by liquid scintillation counter method
Chain of 5-hydroxytryptamine receptor 2A (P14842 whole entry): as the sequence (P14842 whole entry, looked up) above
Procedure, shortened: (§1)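 Competition binding in rat brain tissue membranes against D2, 5-HT1A and 5-HT2A sites; Ki reported as mean ± S.E.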

[7] = Effect on body temperature in Swiss Albino mouse assessed as rectal body temperature at 20 mg/kg, ip measured after 60 mins by thermometer (reference value: 0.33 to 0.61 degreeC); type: ADME, organism-based; conditions: in vivo, 1 h
[8] = Effect on body temperature in Swiss Albino mouse assessed as rectal body temperature at 20 mg/kg, ip measured after 30 mins by thermometer (reference value: 0.16 to 0.33 degreeC); type: ADME, organism-based; conditions: in vivo, 0.5 h
[9] = Effect on body temperature in Swiss Albino mouse assessed as rectal body temperature at 10 mg/kg, ip measured after 90 mins by thermometer (reference value: 0.18 to 0.63 degreeC); type: ADME, organism-based; conditions: in vivo, 1.5 h
[10] = target: T1, 5-hydroxytryptamine receptor 1A (Rattus norvegicus, UniProt P19327); assay: Displacement of [3H]-8-OH-DPAT from rat cerebral cortex 5HT1A receptor measured after 15 mins by liquid scintillation counter method
T1 sequence (P19327 whole entry): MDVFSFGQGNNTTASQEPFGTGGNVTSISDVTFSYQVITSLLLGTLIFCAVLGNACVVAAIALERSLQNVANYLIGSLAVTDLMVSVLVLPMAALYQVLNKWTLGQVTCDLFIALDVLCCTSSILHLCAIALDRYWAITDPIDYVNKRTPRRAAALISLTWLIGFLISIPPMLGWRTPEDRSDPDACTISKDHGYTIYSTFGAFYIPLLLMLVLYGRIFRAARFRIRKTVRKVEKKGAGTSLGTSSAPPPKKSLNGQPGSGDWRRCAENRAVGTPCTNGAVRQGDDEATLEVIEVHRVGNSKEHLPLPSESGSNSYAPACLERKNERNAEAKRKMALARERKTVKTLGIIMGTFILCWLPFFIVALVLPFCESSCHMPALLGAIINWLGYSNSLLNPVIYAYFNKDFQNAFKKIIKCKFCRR

Mus musculus [11] = assay: Effect on 8-OH-DPAT-induced hypothermia in Swiss albino mouse assessed as change in rectal body temperature at 10 mg/kg, ip pretreated with compound for 45 mins followed by 8-OH-DPAT challenge and measured after 45 min by thermometer (reference value: -1.04 to -0.78 degreeC); type: functional, organism-based; conditions: time 90.0 min
Mus musculus [12] = assay: Effect on 8-OH-DPAT-induced hypothermia in Swiss albino mouse assessed as change in rectal body temperature at 20 mg/kg, ip pretreated with compound for 45 mins followed by 8-OH-DPAT challenge and measured after 15 min by thermometer (reference value: -1.82 to -1.66 degreeC); type: functional, organism-based; conditions: time 60.0 min
Mus musculus [13] = assay: Antipsychotic activity Swiss Albino mouse assessed as inhibition of DOI-induced head twitching by measuring number of episodes at 10 mg/kg, ip administered 30 mins prior to DOI stimulation (reference value: 19.63 to 19.88); type: functional; conditions: 0.5 h
Procedure, shortened: (§2)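 Male Albino Swiss mice (24–28 g) were habituated to sawdust-lined cages 20 min before the first treatment. Compounds were suspended in 1% aqueous Tween 80 and given i.p. 30 min before (±)-DOI, 2.5 mg/kg i.p. in aqueous solution. Head twitches were counted blind over 20 min, n=8 per group, mean ± SEM, one-way ANOVA with Dunnett's test.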

Mus musculus [14] = assay: Effect on 8-OH-DPAT-induced hypothermia in Swiss albino mouse assessed as change in rectal body temperature at 20 mg/kg, ip pretreated with compound for 45 mins followed by 8-OH-DPAT challenge and measured after 30 min by thermometer (reference value: -1.36 to -1.12 degreeC); type: functional, organism-based; conditions: time 75.0 min
Mus musculus [15] = assay: Antipsychotic activity Swiss Albino mouse assessed as inhibition of DOI-induced head twitching by measuring number of episodes at 5 mg/kg, ip administered 30 mins prior to DOI stimulation (reference value: 19.63 to 19.88); type: functional; conditions: 0.5 h; procedure, shortened: as §2
Mus musculus [16] = assay: Effect on 8-OH-DPAT-induced hypothermia in Swiss albino mouse assessed as change in rectal body temperature at 10 mg/kg, ip pretreated with compound for 45 mins followed by 8-OH-DPAT challenge and measured after 30 min by thermometer (reference value: -1.36 to -1.12 degreeC); type: functional, organism-based; conditions: time 75.0 min
Mus musculus [17] = assay: Effect on 8-OH-DPAT-induced hypothermia in Swiss albino mouse assessed as change in rectal body temperature at 10 mg/kg, ip pretreated with compound for 45 mins followed by 8-OH-DPAT challenge and measured after 15 min by thermometer (reference value: -1.82 to -1.66 degreeC); type: functional, organism-based; conditions: time 60.0 min
[18] = Effect on body temperature in Swiss Albino mouse assessed as rectal body temperature at 10 mg/kg, ip measured after 60 mins by thermometer (reference value: 0.33 to 0.61 degreeC); type: ADME, organism-based; conditions: in vivo, 1 h
[19] = Effect on body temperature in Swiss Albino mouse assessed as rectal body temperature at 20 mg/kg, ip measured after 90 mins by thermometer (reference value: 0.18 to 0.63 degreeC); type: ADME, organism-based; conditions: in vivo, 1.5 h
[20] = Half life in pooled human liver microsomes assessed as parent compound remaining at 2.5 uM measured up to 45 mins in presence of NADPH by LC-MS analysis; type: ADME, Microsome
Procedure, shortened: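 Compound at 2.5 μM (added from 100 μM stock in 50/50 acetonitrile/water) with 1 mg/mL pooled human liver microsomes and 250 μM NADPH in 0.1 M potassium phosphate pH 7.4 at 37 °C after 5-min preincubation. Sampled at 5, 10, 15, 30, 45 min into ice-cold acetonitrile with atropine internal standard; parent quantified by LC-MS (ESI+, [M+H]+); no-NADPH controls; half-time derived.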

Mus musculus [21] = assay: Effect on 8-OH-DPAT-induced hypothermia in Swiss albino mouse assessed as change in rectal body temperature at 20 mg/kg, ip pretreated with compound for 45 mins followed by 8-OH-DPAT challenge and measured after 45 min by thermometer (reference value: -1.04 to -0.78 degreeC); type: functional, organism-based; conditions: time 90.0 min
D(2) dopamine receptor = D(2) dopamine receptor (Rattus norvegicus, UniProt P61169); assay: Displacement of [3H] Spiperone from rat striatum dopamine D2 receptor measured after 30 mins by liquid scintillation counter method; procedure, shortened: as §1
Chain of D(2) dopamine receptor (P61169 whole entry): as the sequence (P61169 whole entry, looked up) above

Mus musculus [22] = assay: Antipsychotic activity Swiss Albino mouse assessed as inhibition of DOI-induced head twitching by measuring number of episodes at 2.5 mg/kg, ip administered 30 mins prior to DOI stimulation (reference value: 19.63 to 19.88); type: functional; conditions: 0.5 h; procedure, shortened: as §2
Mus musculus [23] = assay: Effect on 8-OH-DPAT-induced hypothermia in Swiss albino mouse assessed as change in rectal body temperature at 10 mg/kg, ip pretreated with compound for 45 mins followed by 8-OH-DPAT challenge and measured after 60 min by thermometer (reference value: -0.66 to -0.5 degreeC); type: functional, organism-based; conditions: time 105.0 min
[24] = Effect on 8-OH-DPAT-induced lower lip retraction in Wistar rat at 10 mg/kg, ip pretreated with compound for 45 mins followed by 8-OH-DPAT challenge and measured after 15 mins (reference value: 2.7 to 2.8); type: functional; conditions: time 60 min, 1 h
Mus musculus [25] = assay: Effect on 8-OH-DPAT-induced hypothermia in Swiss albino mouse assessed as change in rectal body temperature at 20 mg/kg, ip pretreated with compound for 45 mins followed by 8-OH-DPAT challenge and measured after 60 min by thermometer (reference value: -0.66 to -0.5 degreeC); type: functional, organism-based; conditions: time 105.0 min
[26] = Effect on 8-OH-DPAT-induced lower lip retraction in Wistar rat at 0.2 mg/kg, sc pretreated with compound for 15 mins followed by 8-OH-DPAT challenge and measured after 15 mins (reference value: 2.7 to 2.8); conditions: time 30 min, 0.5 h
Mus musculus [27] = assay: Inhibition of 8-OH-DPAT-induced hypothermia in Swiss albino mouse assessed as change in rectal body temperature at 0.3 mg/kg, sc pretreated with compound for 45 mins followed by 8-OH-DPAT challenge and measured after 15 min by thermometer (reference value: -1.8 degreeC); type: functional, organism-based; conditions: time 60.0 min
Mus musculus [28] = assay: Inhibition of 8-OH-DPAT-induced hypothermia in Swiss albino mouse assessed as change in rectal body temperature at 0.3 mg/kg, sc pretreated with compound for 45 mins followed by 8-OH-DPAT challenge and measured after 60 min by thermometer (reference value: -1.3 degreeC); type: functional, organism-based; conditions: time 105.0 min
Mus musculus [29] = assay: Inhibition of 8-OH-DPAT-induced hypothermia in Swiss albino mouse assessed as change in rectal body temperature at 0.3 mg/kg, sc pretreated with compound for 45 mins followed by 8-OH-DPAT challenge and measured after 30 min by thermometer (reference value: -1.7 degreeC); type: functional, organism-based; conditions: time 75.0 min
[30] = Effect on 8-OH-DPAT-induced lower lip retraction in Wistar rat at 0.1 mg/kg, sc pretreated with compound for 45 mins followed by 8-OH-DPAT challenge and measured after 15 mins (reference value: 2.7 to 2.8); type: functional; conditions: time 60 min, 1 h
Mus musculus [31] = assay: Inhibition of 8-OH-DPAT-induced hypothermia in Swiss albino mouse assessed as change in rectal body temperature at 0.3 mg/kg, sc pretreated with compound for 45 mins followed by 8-OH-DPAT challenge and measured after 45 min by thermometer (reference value: -1.3 degreeC); type: functional, organism-based; conditions: time 90.0 min

| SMILES | deltaT [1] | Ratio pKi [2] | deltaT [3] | Activity [4] | deltaT [5] | Ki [6] | deltaT [7] | deltaT [8] | deltaT [9] | Ki [10] | deltaT (Mus musculus [11]) | deltaT (Mus musculus [12]) | Activity (Mus musculus [13]) | deltaT (Mus musculus [14]) | Activity (Mus musculus [15]) | deltaT (Mus musculus [16]) | deltaT (Mus musculus [17]) | deltaT [18] | deltaT [19] | half-life at 2.5 µM [20] | other results |
| --- | --- | --- | --- | --- | --- | --- | --- | --- | --- | --- | --- | --- | --- | --- | --- | --- | --- | --- | --- | --- | --- |
| O=C(NC1CC2CCC(C1)N2Cc1ccccc1Cl)c1ccc2ccccc2c1 (stereo not drawn) | 0 °C | 0.86 | 1.34 °C | 2 | 1.39 °C | 397 nM | 0.44 °C | -0.36 °C | 0.84 °C | 158 nM | -0.62 °C | -2 °C | 10.75 | -2.12 °C | 14.75 | -1.17 °C | -0.97 °C | 0.96 °C | 0.44 °C | 33 min | deltaT (Mus musculus [21]): -2.18 °C; Ki (D(2) dopamine receptor): 34.8 nM; Activity (Mus musculus [22]): 20; deltaT (Mus musculus [23]): -0.12 °C; Activity [24]: 2.5; deltaT (Mus musculus [25]): -1.53 °C |
| COc1ccccc1CN1C2CCC1CC(NC(=O)c1ccc3ccccc3c1)C2 (stereo not drawn) | 0.23 °C | 0.85 | 0.26 °C | 2 | -0.26 °C | 920 nM | 0.01 °C | -0.34 °C | 0.63 °C | 82.5 nM | -1.45 °C | -1.47 °C | 8.25 | -1.37 °C | 12.25 | -1.77 °C | -1.37 °C | 0.44 °C | 0.16 °C | 41.3 min | deltaT (Mus musculus [21]): -0.92 °C; Ki (D(2) dopamine receptor): 76.9 nM; Activity (Mus musculus [22]): 16.25; deltaT (Mus musculus [23]): -1.08 °C; Activity [24]: 2.5; deltaT (Mus musculus [25]): -0.65 °C |
| COc1ccccc1N1CCN(CCN(C(=O)C2CCCCC2)c2ccccn2)CC1 [WAY-100,635] |  |  |  |  |  |  |  |  |  |  |  |  |  |  |  |  |  |  |  |  | Activity [26]: 1.3; deltaT (Mus musculus [27]): -0.6 °C; deltaT (Mus musculus [28]): -0.2 °C; deltaT (Mus musculus [29]): -0.8 °C; Activity [30]: 1.4; deltaT (Mus musculus [31]): -0.5 °C |
